The subject of one assay is Mus musculus. In words: Antidepressant activity in ip dosed CD1 mouse assessed as inhibition of tetrabenazine methanesulfonate-induced reserpine like behavior administered 30 mins before tetrabenazine methanesulfonate challenge measured after 30 mins. In kind it is functional. The method in brief: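 Male CD-1 mice, groups of five, given test compound ip; tetrabenazine methanesulfonate 40 mg/kg ip 30 min later; after a further 30 min mice placed in individual containers and ptosis scored on a three-point scale (eyes closed = 2).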

The target of a further assay is Transporter (Rattus norvegicus, UniProt Q63380). Nature of the assay: Inhibition of NET-mediated norepinephrine uptake in rat brain synaptosomes. The class given is subcellular.
Transporter, sequence (Q63380 whole entry): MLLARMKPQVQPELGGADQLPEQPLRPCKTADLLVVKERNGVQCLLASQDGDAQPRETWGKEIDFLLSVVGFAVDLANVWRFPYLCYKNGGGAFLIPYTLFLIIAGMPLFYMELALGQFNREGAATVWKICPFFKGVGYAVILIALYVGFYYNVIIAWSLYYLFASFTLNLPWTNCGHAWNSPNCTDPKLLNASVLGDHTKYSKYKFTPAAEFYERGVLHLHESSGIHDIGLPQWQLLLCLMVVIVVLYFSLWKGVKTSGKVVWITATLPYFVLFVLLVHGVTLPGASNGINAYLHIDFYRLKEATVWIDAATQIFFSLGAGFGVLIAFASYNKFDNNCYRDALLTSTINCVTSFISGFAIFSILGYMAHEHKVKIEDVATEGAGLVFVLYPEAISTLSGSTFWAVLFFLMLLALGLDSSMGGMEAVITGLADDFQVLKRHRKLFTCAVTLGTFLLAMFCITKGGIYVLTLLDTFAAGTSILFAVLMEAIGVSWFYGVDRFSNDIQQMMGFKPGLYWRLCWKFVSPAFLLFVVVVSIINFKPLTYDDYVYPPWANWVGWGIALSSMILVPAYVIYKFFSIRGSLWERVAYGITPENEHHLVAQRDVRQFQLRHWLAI

For orientation: ED50 means the midpoint of the dose-response relation. A word on the IC50: it is the point on the concentration scale where inhibition reaches its midpoint. A higher IC50 goes with lower potency.

As to `CN(C)CCCN1c2ccccc2CCc2ccccc21` [IMIPRAMINE], in the assay with Mus musculus, the ED50 is 1.3 mg/kg.

Take `Br.CN1CC=C(c2cccc(Cc3ccccc3)c2)CC1`: the ED50 with Mus musculus is > 20 mg/kg.

On to `Oc1ccc(Cc2ccccc2C2CCNCC2)cc1`, for which the ED50 in the assay with Mus musculus was 1.2 mg/kg.

In the case of `Br.CN1CCC(c2ccccc2Cc2ccc(F)cc2)CC1`, in the assay on Mus musculus, the ED50 came out at 4.9 mg/kg.

As for `COC1(c2ccccc2Cc2ccccc2)CCNCC1`, the ED50 with Mus musculus was 7.8 mg/kg.

Turning to `CN1CCC(c2ccccc2Cc2ccc(O)cc2)CC1`, the ED50 with Mus musculus was > 20 mg/kg.

As to `C1=C(c2ccccc2Cc2ccccc2)CCN(CCc2ccccc2)C1`, the ED50 with Mus musculus is > 20 mg/kg.

Take `CN1CCC(OCc2ccccc2)(c2ccccc2)CC1.Cl`: the ED50 in the assay with Mus musculus is 6.2 mg/kg.

As for `CN1CCC(O)(c2ccc(Cc3ccccc3)cc2)CC1`, the ED50 with Mus musculus is > 20 mg/kg.

For the compound `C1=C(c2ccccc2Cc2ccccc2)CCN(Cc2ccccc2)C1.Cl`, the 50% effective dose (ED50) with Mus musculus was > 20 mg/kg.

For `OC1(c2ccccc2Cc2ccccc2)CCN(CCc2ccccc2)CC1`, the ED50 in the assay on Mus musculus was > 20 mg/kg.

Turning to `CC(=O)OC1(c2ccccc2Cc2ccccc2)CCN(Cc2ccccc2)CC1.Cl`, the median effective dose (ED50) in the assay on Mus musculus was > 20 mg/kg.

As for `CN1CCC(O)(c2cccc(Cc3ccccc3)c2)CC1`, in the assay on Mus musculus, the ED50 is > 20 mg/kg.

As to `Cl.c1ccc(COC2(c3ccccc3)CCN(CC3CC3)CC2)cc1`, in the assay on Mus musculus, the ED50 turned out to be 6.3 mg/kg.

On to `CNCCCN1c2ccccc2CCc2ccccc21` [DESIPRAMINE], for which, in the assay on Mus musculus, the ED50 was determined as 0.8 mg/kg.

Consider `c1ccc(CCN2CCC(OCc3ccccc3)(c3ccccc3)CC2)cc1`, for which, in the assay with Mus musculus, the ED50 is > 20 mg/kg.

For the compound `O=C(Oc1ccccc1)N1CCC(c2ccccc2Cc2ccccc2)CC1`, the ED50 in the assay with Mus musculus was > 20 mg/kg.

For `COC1(c2ccccc2Cc2ccccc2)CCN(C)CC1.Cl`, the ED50 in the assay with Mus musculus is > 20 mg/kg.

`CN1CCC(O)(c2ccccc2Cc2ccccc2)CC1`: the ED50 in the assay on Mus musculus came to 18 mg/kg.

With `Br.COc1ccc(Cc2ccccc2C2=CCN(C)CC2)cc1`, the ED50 in the assay with Mus musculus is > 20 mg/kg.

Regarding `Cl.OC1(c2ccccc2Cc2ccccc2)CCN(Cc2ccccc2)CC1`, the ED50 in the assay with Mus musculus was > 20 mg/kg.

Take `COc1ccc(Cc2ccccc2C2CCNCC2)cc1.Cl`: the ED50 with Mus musculus was 7.1 mg/kg.

`CC(=O)OC1(c2ccccc2Cc2ccccc2)CCN(C)CC1.Cl`: the ED50 in the assay on Mus musculus is > 20 mg/kg.

The compound `c1ccc(C2OC3(CCNCC3)c3ccccc32)cc1` (centres undefined) registered an IC50 against Transporter of 10 nM.

With `CCOC(=O)N1CCC(OCc2ccccc2)(c2ccccc2)CC1`, in the assay with Mus musculus, the 50% effective dose (ED50) was > 20 mg/kg.

Consider `Cl.c1ccc(COC2(c3ccccc3)CCNCC2)cc1`, for which the ED50 in the assay with Mus musculus was found to be 10.1 mg/kg.

For the compound `Br.CN1CC=C(c2ccc(Cc3ccccc3)cc2)CC1`, in the assay on Mus musculus, the ED50 is > 20 mg/kg.

Take `COc1ccc(Cc2ccccc2C2(O)CCN(C)CC2)cc1`: the ED50 in the assay with Mus musculus is > 20 mg/kg.

On to `CC(=O)OC1(c2cccc(Cc3ccccc3)c2)CCN(C)CC1.Cl`, for which, in the assay with Mus musculus, the ED50 is > 20 mg/kg.

As for `CN(C)CCC=C1c2ccccc2CCc2ccccc21` [AMITRIPTYLINE], in the assay with Mus musculus, the 50% effective dose (ED50) amounted to 1.9 mg/kg.

Regarding `Br.Fc1ccc(Cc2ccccc2C2CCNCC2)cc1`, the ED50 in the assay with Mus musculus came to 1.5 mg/kg.

With `ON1CCC(c2ccccc2Cc2ccccc2)CC1`, in the assay on Mus musculus, the ED50 was 7.3 mg/kg.

As for `Br.COc1ccc(Cc2ccccc2C2CCN(C)CC2)cc1`, the ED50 in the assay with Mus musculus was > 20 mg/kg.

Regarding `Br.c1ccc(CCN2CCC(c3ccccc3Cc3ccccc3)CC2)cc1`, in the assay on Mus musculus, the ED50 is 10.8 mg/kg.

The values are drawn from ChEMBL document CHEMBL3244303, “Synthesis of spiro[isobenzofuran-1(3H),4'-piperidines] as potential central nervous system agents. 5. Conformationally mobile analogues derived by furan ring opening” (J Med Chem, 1979).
